# Results taken from ChEMBL document CHEMBL2021807, “The conversion of oridonin to spirolactone-type or enmein-type diterpenoid: synthesis and biological evaluation of ent-6,7-seco-oridonin derivatives as novel potential anticancer agents” (Eur J Med Chem, 2012).
# How the values were obtained:
# [1] = system: Bel-7402; assay: Cytotoxicity against human Bel7402 cells after 72 hrs by MTT assay; type: functional, cell-based; details: Bel-7402, 72 h
# Method in brief: (§1)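 MTT assay. Log-phase cells were seeded at 5×10^4 cells/ml and treated in four replicates at 0.39–100 μg/ml, 37 °C, 5% CO2. At 72 h, MTT (5 mg/ml solution) was added for 4 h, then DMSO, and OD read at 490 nm. Negative reference was 0.1% DMSO; Taxol at 10 μg/ml served as positive reference. IC50 in μM, mean of three experiments.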
# [2] = system: MGC-803; assay: Cytotoxicity against human MGC803 cells after 72 hrs by MTT assay; type: functional, cell-based; details: MGC-803, 72 h; method in brief: as §1
# [3] = Cytotoxicity against human CaEs17 cells after 72 hrs by MTT assay; type: functional, cell-based; details: CaEs17, 72 h; method in brief: as §1
# [4] = system: K562; assay: Cytotoxicity against human K562 cells after 72 hrs by MTT assay; type: functional, cell-based; details: K562, 72 h; method in brief: as §1
# [5] = system: MCF7; assay: Cytotoxicity against human MCF7 cells after 72 hrs by MTT assay; type: functional, cell-based; details: MCF7, 72 h; method in brief: as §1
# [6] = system: A549; assay: Cytotoxicity against human A549 cells after 72 hrs by MTT assay; type: functional, cell-based; details: A549, 72 h; method in brief: as §1
# [7] = system: HeLa; assay: Cytotoxicity against human HeLa cells after 72 hrs by MTT assay; type: functional, cell-based; method in brief: as §1
# [8] = system: HepG2; assay: Cytotoxicity against human HepG2 cells; type: functional, cell-based
# [9] = system: MGC-803; assay: Antitumor activity against human MGC803 cells xenografted in ICR mouse assessed as inhibition of tumor growth at 10 mg/kg, ip qd for 25 consecutive days dosed 7 days post tumor cells transplantation relative to untreated control; type: functional; details: MGC-803, ip, 168 h, read-out: INH, route intraperitoneal
# Method in brief: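 MGC-803 gastric cancer tumors in mice, 8 per group. Intraperitoneal dosing at 10 mg/kg in 1% DMSO/2% poloxamer/97% saline, started 7 d after tumor transplantation and given once daily for 25 consecutive days. The negative control received 0.9% saline ip. At the end, mice were killed and weighed and tumors excised and weighed. Inhibition (%) = (1 − mean treated tumor weight/mean control tumor weight) × 100.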
# [10] = system: MGC-803; assay: Antitumor activity against human MGC803 cells xenografted in ICR mouse assessed as inhibition of tumor growth at 10 mg/kg, iv qd for 25 consecutive days dosed 7 days post tumor cells transplantation relative to untreated control; type: functional; details: MGC-803, 168 h
# Method in brief: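 MGC-803 gastric cancer tumors in mice, 8 per group. Intravenous dosing at 10 mg/kg in 1% DMSO/2% poloxamer/97% saline, started 7 d after tumor transplantation and given once daily for 25 consecutive days. The control group received 0.9% saline ip. Tumors were excised and weighed at the end. Inhibition (%) = (1 − mean treated tumor weight/mean control tumor weight) × 100.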
smiles,measurement,setting,value
C=C1C(=O)[C@@]23C(=O)OC[C@]4(C(=O)CCC(C)(C)[C@H]4C=O)[C@@H]2CC[C@@H]1[C@H]3OC(C)=O,IC50,[1],1.73 µM
same,IC50,[2],1.66 µM
same,IC50,[3],1.35 µM
same,IC50,[4],1.39 µM
C=C1C(=O)[C@@]23C(=O)OC[C@]4(C(=O)CCC(C)(C)[C@H]4C=O)[C@@H]2CC[C@@H]1[C@H]3OC(=O)c1ccc(C)cc1,IC50,[1],1.54 µM
same,IC50,[2],2.24 µM
same,IC50,[3],1.05 µM
same,IC50,[4],1.27 µM
C=C1C(=O)[C@@]23C(=O)OC[C@]4(C(=O)CCC(C)(C)[C@H]4C=O)[C@@H]2CC[C@@H]1[C@H]3OC(=O)c1ccccc1Cl,IC50,[1],2.89 µM
same,IC50,[2],2.66 µM
same,IC50,[3],2.01 µM
same,IC50,[4],1.22 µM
C=C1C(=O)[C@@]23C(=O)OC[C@]4([C@@H](OC(C)=O)CCC(C)(C)[C@H]4C=O)[C@@H]2CC[C@@H]1[C@H]3O,IC50,[1],75.4 µM
same,IC50,[5],76.7 µM
same,IC50,[6],26 µM
same,IC50,[7],79.4 µM
same,IC50,[3],72.5 µM
same,IC50,[4],9.56 µM
C=C1C(=O)[C@@]23C(=O)OC[C@]4(C(=O)CCC(C)(C)[C@H]4C=O)[C@@H]2CC[C@@H]1[C@H]3OC(=O)c1ccc(OC)cc1,IC50,[1],2.8 µM
same,IC50,[2],1.87 µM
same,IC50,[3],2.98 µM
same,IC50,[4],1.65 µM
C=C1C(=O)[C@@]23C(=O)OC[C@]4(C(=O)CCC(C)(C)[C@H]4C=O)[C@@H]2CC[C@@H]1[C@H]3OC(=O)c1ccccc1,IC50,[1],1.85 µM
same,IC50,[2],1.92 µM
same,IC50,[3],1.71 µM
same,IC50,[4],1.48 µM
C=C1C(=O)[C@@]23C(=O)OC[C@]4(C(=O)CCC(C)(C)[C@H]4C=O)[C@@H]2CC[C@@H]1[C@H]3OC(=O)c1ccc(F)cc1,IC50,[1],3.75 µM
same,IC50,[2],3.96 µM
same,IC50,[3],8.31 µM
same,IC50,[4],2.7 µM
C=C1C(=O)[C@@]23C(=O)OC[C@]4(C(=O)CCC(C)(C)[C@H]4C=O)[C@@H]2CC[C@@H]1[C@H]3OC(=O)c1ccc(Cl)cc1,IC50,[1],3.84 µM
same,IC50,[2],3.12 µM
same,IC50,[3],2.55 µM
same,IC50,[4],1.38 µM
C=C1C(=O)[C@]23C[C@H]1C[C@H](O)[C@H]2[C@@]12CO[C@@H](O)[C@@H]1C(C)(C)CC[C@@H]2OC3=O [EPINODOSIN],IC50,[8],0.45 µM
C=C1C(=O)[C@@]23C(=O)OC[C@]4(C(=O)CCC(C)(C)[C@H]4C=O)[C@@H]2CC[C@@H]1[C@H]3OC(=O)CC,IC50,[1],1.65 µM
same,IC50,[2],1.78 µM
same,IC50,[3],1.4 µM
same,IC50,[4],1.31 µM
C=C1C(=O)[C@]23C[C@H]1CC[C@H]2[C@@]1(CCCC(C)(C)[C@H]1CO)COC3=O [SCULPONEATIN N],IC50,[4],0.21 µM
C=C1C(=O)[C@@]23C(=O)OC[C@]4(C(=O)CCC(C)(C)[C@H]4C=O)[C@@H]2CC[C@@H]1[C@H]3OC(=O)c1ccccc1F,IC50,[1],3.95 µM
same,IC50,[2],3.94 µM
same,IC50,[3],8.55 µM
same,IC50,[4],2.86 µM
C=C1C(=O)[C@]23[C@H](O)[C@H]1CC[C@H]2[C@@]12CO[C@]3(O)[C@@H](O)[C@@H]1C(C)(C)CC[C@@H]2O [ORIDONIN],IC50,[1],7.48 µM
same,IC50,[5],14.6 µM
same,IC50,[2],5.69 µM
same,IC50,[6],26.2 µM
same,IC50,[7],32.7 µM
same,inhibition in vivo at 10 mg/kg,[9],26.3%
same,IC50,[3],11 µM
same,IC50,[4],4.76 µM
C=C1C(=O)[C@@]23C(=O)OC[C@]4(C(=O)CCC(C)(C)[C@H]4C=O)[C@@H]2CC[C@@H]1[C@H]3OC(=O)c1ccc(C(F)(F)F)cc1,IC50,[1],3.99 µM
same,IC50,[2],4.93 µM
same,IC50,[3],8.96 µM
same,IC50,[4],2.82 µM
CC(=O)O[C@H]1C(=O)[C@@]2(C)[C@H]([C@H](OC(=O)c3ccccc3)[C@]3(O)C[C@H](OC(=O)[C@H](O)[C@@H](NC(=O)c4ccccc4)c4ccccc4)C(C)=C1C3(C)C)[C@]1(OC(C)=O)CO[C@@H]1C[C@@H]2O [PACLITAXEL],IC50,[1],1.89 µM
same,inhibition in vivo at 10 mg/kg,[10],66.6%
same,IC50,[2],0.85 µM
same,IC50,[3],0.43 µM
same,IC50,[4],0.41 µM
C=C1C(=O)[C@@]23C(=O)O[C@H]4CCC(C)(C)[C@H]5[C@H](O)OC[C@@]45[C@@H]2CC[C@@H]1[C@H]3O,IC50,[1],33 µM
same,IC50,[5],68.2 µM
same,IC50,[6],50.9 µM
same,IC50,[7],60.7 µM
same,IC50,[3],30.8 µM
same,IC50,[4],8.11 µM
C=C1C(=O)[C@@]23C(=O)OC[C@]4(C(=O)CCC(C)(C)[C@H]4C=O)[C@@H]2CC[C@@H]1[C@H]3O,IC50,[1],5.03 µM
same,IC50,[5],24 µM
same,IC50,[6],4.58 µM
same,IC50,[7],4.63 µM
same,inhibition in vivo at 10 mg/kg,[9],31.4%
same,IC50,[3],5.85 µM
same,IC50,[4],2.18 µM
C=C1C(=O)[C@@]23C(=O)O[C@H]4CCC(C)(C)[C@H]5C(=O)OC[C@@]45[C@@H]2CC[C@@H]1[C@H]3O,IC50,[1],16 µM
same,IC50,[5],20.3 µM
same,IC50,[6],43.1 µM
same,IC50,[7],39.7 µM
same,IC50,[3],23.7 µM
same,IC50,[4],2.64 µM
C=C1C(=O)[C@@]23C(=O)OC[C@]4(C(=O)CCC(C)(C)[C@H]4C=O)[C@@H]2CC[C@@H]1[C@H]3OC(=O)c1ccc([N+](=O)[O-])cc1,IC50,[1],3.3 µM
same,IC50,[2],3.33 µM
same,IC50,[3],2.68 µM
same,IC50,[4],1.33 µM
